# Assay results as given in ChEMBL document CHEMBL4251593, “Nontoxic combretafuranone analogues with high in vitro antibacterial activity” (Eur J Med Chem, 2018).
# What was measured:
# HL-60 [1] = assay: Induction of apoptosis in human HL60 cells assessed as caspase 3/7 activity after 24 hrs by caspase-glo luminescent assay; format: cell-based; settings: HL-60, 24 h
# Outline: (§1)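 Cells were seeded at 500 per well in their growth media and exposed to 12 concentrations from 40 µM to 1 nM, delivered from DMSO, in triplicate. After 24 h, caspase-3/7 activity was read by Caspase-Glo luminescence. Data were normalized and ED50 was fitted by variable-slope nonlinear regression.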
# HepG2 [2] = assay: Induction of apoptosis in human HepG2 cells assessed as caspase 3/7 activity after 24 hrs by caspase-glo luminescent assay; format: cell-based; settings: HepG2, 24 h; outline: as §1
# PC-3 [3] = assay: Cytotoxicity against human PC3 cells assessed as reduction in cell viability after 48 hrs by ATPlite-based luminescent assay; settings: PC-3, 48 h
# Outline: (§2)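 Cells were grown […] with 10% FBS, glutamax, NEAA and pen/strep at 37 °C, 5% CO2. Media were DMEM for RPE-1, HepG2 and BJ (BJ plus 10 ng/ml bFGF), F-12K for PC3, and IMDM for K562/HL-60. Cells were seeded at 500 per well and dosed from DMSO at 12 concentrations, 40 µM to 1 nM, in triplicate. After 48 h, intracellular ATP was read by luminescence. ED50 was obtained by variable-slope nonlinear regression.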
# K562 [4] = assay: Induction of apoptosis in human K562 cells assessed as caspase 3/7 activity after 24 hrs by caspase-glo luminescent assay; format: cell-based; settings: K562, 24 h; outline: as §1
# K562 [5] = assay: Cytotoxicity against human K562 cells assessed as reduction in cell viability after 48 hrs by ATPlite-based luminescent assay; settings: K562, 48 h; outline: as §2
# TERT-RPE1 [6] = assay: Cytotoxicity against human RPE1 cells assessed as reduction in cell viability after 48 hrs by ATPlite-based luminescent assay; settings: RPE-1, 48 h; outline: as §2
# PC-3 [7] = assay: Induction of apoptosis in human PC3 cells assessed as caspase 3/7 activity after 24 hrs by caspase-glo luminescent assay; format: cell-based; settings: PC-3, 24 h; outline: as §1
# HL-60 [8] = assay: Cytotoxicity against human HL60 cells assessed as reduction in cell viability after 48 hrs by ATPlite-based luminescent assay; settings: HL-60, 48 h; outline: as §2
# HepG2 [9] = assay: Cytotoxicity against human HepG2 cells assessed as reduction in cell viability after 48 hrs by ATPlite-based luminescent assay; settings: HepG2, 48 h; outline: as §2
# TERT-RPE1 [10] = assay: Induction of apoptosis in human RPE1 cells assessed as caspase 3/7 activity after 24 hrs by caspase-glo luminescent assay; format: cell-based; settings: RPE-1, 24 h; outline: as §1
# BJ = assay: Cytotoxicity against human BJ cells assessed as reduction in cell viability after 48 hrs by ATPlite-based luminescent assay; outline: as §2
# MCF7 = assay: Cytotoxicity against human MCF7 cells assessed as reduction in cell viability after 48 hrs by ATPlite-based luminescent assay; settings: MCF7, 48 h
# Pseudomonas aeruginosa [11] = assay: Antibacterial activity against Pseudomonas aeruginosa ATCC 9027 after 24 hrs by microdilution assay; format: functional; settings: ATCC 9027, 24 h
# Outline: (§3)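 Broth microdilution in Mueller-Hinton medium buffered to pH 7.4 (±0.2), with DMSO as diluent at no more than 2% final. Compounds were tested as 2-fold serial dilutions from 2000 to 0.488 µmol/l. The inoculum was 0.5 McFarland (1.5×10^8 cfu/ml). Plates were held at 37 °C and read visually at 24 and 48 h. MIC was taken as 95% growth inhibition versus control, determined twice in duplicate.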
# Escherichia coli [12] = assay: Antibacterial activity against Escherichia coli ATCC 8739 after 24 hrs by microdilution assay; format: functional; settings: ATCC 8739, 24 h; outline: as §3
# Escherichia coli [13] = assay: Antibacterial activity against Escherichia coli ATCC 8739 after 48 hrs by microdilution assay; format: functional; settings: ATCC 8739, 48 h; outline: as §3
# Pseudomonas aeruginosa [14] = assay: Antibacterial activity against Pseudomonas aeruginosa ATCC 9027 after 48 hrs by microdilution assay; format: functional; settings: ATCC 9027, 48 h; outline: as §3
Compound,IC50 (HL-60 [1]),IC50 (HepG2 [2]),IC50 (K562 [4]),IC50 (PC-3 [7]),MIC95 (Pseudomonas aeruginosa [11]),MIC95 (Escherichia coli [12]),MIC95 (Escherichia coli [13]),MIC95 (Pseudomonas aeruginosa [14]),IC50 (PC-3 [3]),IC50 (K562 [5]),IC50 (TERT-RPE1 [6]),IC50 (HL-60 [8]),IC50 (HepG2 [9]),IC50 (TERT-RPE1 [10]),IC50 (BJ),IC50 (MCF7)
O=C1OCC(c2ccc(O)cc2)=C1c1ccc(Br)cc1,> 40 µM,> 40 µM,> 40 µM,> 40 µM,,,,,> 40 µM,> 40 µM,> 40 µM,> 40 µM,> 40 µM,> 40 µM,> 40 µM,> 40 µM
CCc1ccc(C2=C(c3ccc(Br)cc3)C(=O)OC2)cc1,> 40 µM,> 40 µM,> 40 µM,> 40 µM,,,,,> 40 µM,0.47 µM,1.3 µM,1.02 µM,> 40 µM,> 40 µM,> 40 µM,13 µM
COc1cc(C2=C(c3ccc4c(c3)OCO4)C(=O)OC2)cc(OC)c1OC,> 40 µM,> 40 µM,> 40 µM,> 40 µM,,,,,> 40 µM,> 40 µM,> 40 µM,> 40 µM,> 40 µM,> 40 µM,> 40 µM,> 40 µM
O=C(O)c1cn(C2CC2)c2cc(N3CCNCC3)c(F)cc2c1=O [CIPROFLOXACIN],,,,,3.9 µM,0.06 µM,0.06 µM,7.81 µM,,,,,,,,
CC[C@@]1(O)C(=O)OCc2c1cc1n(c2=O)Cc2cc3ccccc3nc2-1 [CAMPTOTHECIN],0.07 µM,4.37 µM,0.711 µM,> 40 µM,,,,,0.4 µM,0.09 µM,> 40 µM,0.02 µM,0.43 µM,27.2 µM,> 40 µM,0.34 µM

# Now from value to compound, other results behind:
IC50 (HL-60 [1]),IC50 (HepG2 [2]),IC50 (K562 [4]),IC50 (PC-3 [7]),MIC95 (Pseudomonas aeruginosa [11]),MIC95 (Escherichia coli [12]),MIC95 (Escherichia coli [13]),MIC95 (Pseudomonas aeruginosa [14]),Compound,IC50 (PC-3 [3]),IC50 (K562 [5]),IC50 (TERT-RPE1 [6]),IC50 (HL-60 [8]),IC50 (HepG2 [9]),IC50 (TERT-RPE1 [10]),IC50 (BJ),IC50 (MCF7)
0.54 µM,> 40 µM,> 40 µM,> 40 µM,,,,,Cc1ccc(C2=C(c3ccc(Cl)c(Cl)c3)C(=O)OC2)cc1,> 40 µM,0.12 µM,0.54 µM,0.23 µM,> 40 µM,3.5 µM,> 40 µM,15.4 µM
> 40 µM,> 40 µM,> 40 µM,> 40 µM,,,,,O=C1OCC(c2ccc(Cl)cc2)=C1c1ccc(C(F)(F)F)cc1,> 40 µM,> 40 µM,14.9 µM,> 40 µM,> 40 µM,> 40 µM,> 40 µM,12.3 µM
0.44 µM,> 40 µM,> 40 µM,> 40 µM,,,,,Cc1ccc(C2=C(c3ccc(Cl)cc3Cl)C(=O)OC2)cc1,> 40 µM,0.19 µM,0.91 µM,0.27 µM,> 40 µM,10.1 µM,> 40 µM,23.9 µM
> 40 µM,> 40 µM,> 40 µM,> 40 µM,,,,,Cc1ccc(C2=C(c3ccccc3Cl)C(=O)OC2)cc1,> 40 µM,0.78 µM,2.09 µM,1.04 µM,> 40 µM,13.3 µM,> 40 µM,> 40 µM
